Screening results as filed in PubChem BioAssay.
Lung fibro prol – antiproliferative effect on LL 47 fibroblasts – human, LL 47 cells, CellTiter-Glo luminescence, primary screen | AID 719, 2007 | viability, % at 10 µM | actives 1.1% (n = 85,000) | LL 47 human lung fibroblast viability, ATP luminescence; active compounds read low;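 active = viability at or below 50% in the single dose screen; inactive = viability above 50%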;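 note: compound exposure lasted 72 h before the ATP readout; 100% = median luminescence of untreated cell-only wells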
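Test system: LL 47 human lung fibroblasts / Incubation: 72 h compound exposure at 37 °C after overnight plating / Technique: luminescent ATP detection, CellTiter-Glo / Compound dosing: 0.1% DMSO in all compound wells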
PTEN del growth – growth suppression of PTEN-null HCT116, primary screen, cell-based, CellTiter-Glo; HCT116 PTEN-null viability, 60 h; active compounds read low; viability, % at 10 µM; actives 1.2% (n = 140,000); AID 827, 2007;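 active = viability at or below a set limit, 4 SD under the median of all tested compounds, cut at about 3.7% in these data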;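 note: PTEN knockout HCT116 line with beta catenin targeted HCT116 as companion control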
H69AR inhibit – proliferation blockers of H69AR lung cancer cells, primary screen, cell-based, human, 86K library; H69AR lung tumor viability, ATP luminescence, 72 h; active compounds read low; viability, % at 10 µM; actives 6% (n = 85,000); AID 598, 2007;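 active = viability at or below 40%; inactive = viability above 40%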;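 note: multidrug resistant small cell line overexpressing MRP-1 efflux transporter; 100% = mean luminescence of untreated control wells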
HCT116 bCat-KO – primary screen for growth suppressors in beta-catenin knockout HCT116 cells (colon tumor, human); HCT116 beta-catenin knockout viability, CellTiter-Glo, 60 h; active compounds read low; viability, % at 10 µM; actives 1.5% (n = 140,000); AID 818, 2007;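 active = viability at or under a set limit, the compound median less 4 SD, cut at about 6% in these data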;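 note: 0% = Hyamine 1622 control at 20 µM and 100% = untreated cell control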
HUVEC inhibit – inhibitors of HUVEC proliferation, primary screen, cell-based, 384-well. CellTiter-Glo luminescence, 72 h; active compounds read low. actives 1.1% (n = 86,000). viability, % at 10 µM (by protocol);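 active = viability at or below 30%; inactive = viability above 30%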;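 note: 100% = median luminescence of DMSO-only cell control wells on each plate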
An asterisk follows results filed as active. Many of the other results were omitted from the sample, so hits are more common in it than they were.

What do the screens show for `O=S(=O)(c1ccc2c(c1)nc(COc1ccc(Cl)cc1)n2CC1CCCO1)N1CCOCC1` (stereo not drawn)?
Lung fibro prol: 5.7*; PTEN del growth: 20; H69AR inhibit: 5.8*; HCT116 bCat-KO: 18; HUVEC inhibit: 67

Results for CCc1nnc(NC(=O)CSc2nnc3c(C)cc4c(C)ccc(C)c4n23)s1 ?
PTEN del growth: 30; HCT116 bCat-KO: 27

Results for O=C(Nc1ccc(CN2CCOCC2)cc1)c1cc2ccccc2o1 ?
Lung fibro prol: 110; PTEN del growth: 74; H69AR inhibit: 92; HCT116 bCat-KO: 65; HUVEC inhibit: 104

How did O=C(NNC(=S)NC1CCCCC1)c1sc2ccccc2c1Cl do in these assays?
PTEN del growth: 93; HCT116 bCat-KO: 80

Results for CCCNC(=S)N1CCC(C(=O)c2ccc(OC)cc2)CC1 ?
PTEN del growth: 85; HCT116 bCat-KO: 94

What do the screens show for `Cc1cccc(-c2nnc3n2N=C(c2ccccc2)CS3)c1`?
Lung fibro prol: 91; PTEN del growth: 83; H69AR inhibit: 36*; HCT116 bCat-KO: 102; HUVEC inhibit: 97

Results for Cc1cc(-c2n[nH]c(=S)o2)c(C)n1-c1ccccc1 ?
Lung fibro prol: 99; PTEN del growth: 71; H69AR inhibit: 38*; HCT116 bCat-KO: 68; HUVEC inhibit: 90

How did COc1cc2[nH]c(=O)n(CCCCCC(=O)N3CCN(c4ccccc4)CC3)c(=O)c2cc1OC do in these assays?
Lung fibro prol: 97; PTEN del growth: 68; H69AR inhibit: 65; HCT116 bCat-KO: 80; HUVEC inhibit: 66

What do the screens show for `COc1ccc(CCCC(=O)N/N=C/c2cccc(OC)c2O)cc1C`?
PTEN del growth: 9; HCT116 bCat-KO: 10

Results for CCc1ccc(-c2cc(C(F)(F)F)n3nc(C(=O)Nc4cnn(Cc5ccc(C)cc5)c4)cc3n2)s1 ?
PTEN del growth: 11; HCT116 bCat-KO: 14

Results for COc1cc(C(=O)Nc2cccc(-c3nc4cc(C)ccc4o3)c2)cc(OC)c1OC ?
Lung fibro prol: 94; PTEN del growth: 73; H69AR inhibit: 28*; HCT116 bCat-KO: 76; HUVEC inhibit: 57

What do the screens show for `Cc1ccccc1[C@@H]1C(C#N)=C(N)S[C@H]1C(=O)c1ccccc1`?
PTEN del growth: 87; HCT116 bCat-KO: 82

How did COc1ccc(/C=C/C(=O)c2ccc(NC(=O)c3cccs3)cc2)cc1OC do in these assays?
PTEN del growth: 1.8*; HCT116 bCat-KO: 1.4*

What do the screens show for `Cc1[nH]n(-c2ccc([N+](=O)[O-])cc2)c(=O)c1C=NCCc1c(C)[nH]c2ccccc12`?
PTEN del growth: 60; HCT116 bCat-KO: 61

What do the screens show for `CC1=NN(c2ccc(C)cc2)C(=O)/C1=C\C=C\c1ccccc1`?
PTEN del growth: 3.0*; HCT116 bCat-KO: 3.1*

Results for CN(C)S(=O)(=O)N1CCc2ccccc21 ?
Lung fibro prol: 99; PTEN del growth: 97; H69AR inhibit: 56; HCT116 bCat-KO: 88; HUVEC inhibit: 98

How did CS(=O)(=O)N(Cc1ccco1)CC(O)Cn1c2ccccc2c2ccccc21 (stereo not drawn) do in these assays?
PTEN del growth: 66; HCT116 bCat-KO: 66

Results for O=Cc1cn(CC(=O)N2CCCc3ccccc32)c2ccccc12 ?
Lung fibro prol: 96; PTEN del growth: 86; H69AR inhibit: 35*; HCT116 bCat-KO: 87; HUVEC inhibit: 93

How did CCCCCCC1CCC(C(=O)Nn2c(C)nc3ccccc3c2=O)CC1 (stereo not drawn) do in these assays?
Lung fibro prol: 98; PTEN del growth: 65; H69AR inhibit: 35*; HCT116 bCat-KO: 62; HUVEC inhibit: 113

What do the screens show for `CCOc1ccc(-n2c(SCC(=O)Nc3cc(C)on3)nc3c([nH]c4ccccc43)c2=O)cc1`?
Lung fibro prol: 76; PTEN del growth: 9; H69AR inhibit: 63; HCT116 bCat-KO: 59; HUVEC inhibit: 87

What do the screens show for `COc1ccc(-c2ncncc2-c2csc(C)n2)c(O)c1OC`?
Lung fibro prol: 98; PTEN del growth: 97; H69AR inhibit: 92; HCT116 bCat-KO: 98; HUVEC inhibit: 102

What do the screens show for `CCCCCCOC(=O)C(C#N)c1nc2ccccc2nc1N1CCN(C)CC1` (stereo not drawn)?
Lung fibro prol: 85; PTEN del growth: 25; H69AR inhibit: 3.6*; HCT116 bCat-KO: 22; HUVEC inhibit: 5.8*

What do the screens show for `CCn1cc([N+](=O)[O-])c(C(=O)Nc2ccn(Cc3ccccc3)n2)n1`?
PTEN del growth: 97; HCT116 bCat-KO: 105
